For 29 compounds, [3H]NMS equilibrium binding (%) and pEC0.5 results are on record in ChEMBL document CHEMBL1148351, “Probing the pharmacophore for allosteric ligands of muscarinic M2 receptors: SAR and QSAR studies in a series of bisquaternary salts of caracurine V and related ring systems” (J Med Chem, 2004).

In assay [1] the target is T1, Muscarinic acetylcholine receptor M2 (Sus scrofa) (UniProt P06199).
T1 sequence (whole entry): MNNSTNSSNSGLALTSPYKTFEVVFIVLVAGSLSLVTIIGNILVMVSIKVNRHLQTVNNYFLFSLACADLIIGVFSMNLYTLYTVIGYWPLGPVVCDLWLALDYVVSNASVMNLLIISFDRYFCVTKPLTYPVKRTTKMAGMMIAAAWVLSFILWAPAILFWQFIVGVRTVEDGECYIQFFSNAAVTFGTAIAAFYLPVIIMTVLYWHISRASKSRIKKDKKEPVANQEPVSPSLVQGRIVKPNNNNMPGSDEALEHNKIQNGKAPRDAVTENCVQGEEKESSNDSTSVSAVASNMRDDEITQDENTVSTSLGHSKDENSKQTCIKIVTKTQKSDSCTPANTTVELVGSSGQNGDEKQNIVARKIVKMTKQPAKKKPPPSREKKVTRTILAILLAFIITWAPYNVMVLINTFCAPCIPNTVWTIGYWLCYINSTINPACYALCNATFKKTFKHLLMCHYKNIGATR
The assay is described as follows: Equilibrium binding to muscarinic acetylcholine receptor M2 using [3H]NMS in porcine heart ventricles.

Assay [2] deals with T1, Muscarinic acetylcholine receptor M2 (Sus scrofa). The assay is described as follows: Concentration for half maximal inhibition of [3H]NMS dissociation from muscarinic acetylcholine receptor M2 in porcine heart ventricles. The method, boiled down:
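Porcine cardiac homogenates, 0.2 nM [3H]NMS in 4 mM Na2HPO4/1 mM KH2PO4 pH 7.4, 23 °C; preincubated 30 min, then dissociation started with 1 μM atropine with or without modulator. Specific binding sampled over 120 min (complete) or at t=0 and 10 min (two-point). Apparent k-1 expressed as % control; four-parameter logistic fit gives EC0.5,diss. Two to four experiments; nonspecific defined by 10^-6 M atropine; filtration, scintillation counting.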

In assay [1], `C[N+]12CC[C@@]34c5ccccc5N5[C@@H]6OCC=C7C[N+]8(C)CC[C@]9%10c%11ccccc%11N([C@@H]%11OCC=C(C1)[C@H](C[C@@H]32)[C@@H]%11[C@H]54)[C@H]9[C@H]6[C@H]7C[C@@H]%108` (some centres not stated) displayed a [3H]NMS equilibrium binding (%) of 115%. In assay [2], the pEC0.5 turned out to be 8.09.
In the same order, the values of `Brc1ccc(C[N+]23CC[C@@]45c6ccccc6N6[C@@H]7OCC=C8C[N+]9(Cc%10ccc(Br)cc%10)CC[C@]%10%11c%12ccccc%12N([C@@H]%12OCC=C(C2)[C@H](C[C@@H]43)[C@@H]%12[C@H]65)[C@H]%10[C@H]7[C@H]8C[C@@H]%119)cc1` (some centres not stated) are 113% and 6.29.
The like results for `C=CC[N+]12CC[C@@]34c5ccccc5N5[C@@H]6OCC=C7C[N+]8(CC=C)CC[C@]9%10c%11ccccc%11N([C@@H]%11OCC=C(C1)[C@H](C[C@@H]32)[C@@H]%11[C@H]54)[C@H]9[C@H]6[C@H]7C[C@@H]%108` (some centres not stated) were, in that order, 109% and 7.95.
As for `FC(F)(F)c1ccc(C[N+]23CC[C@@]45c6ccccc6N6[C@@H]7OCC=C8C[N+]9(Cc%10ccc(C(F)(F)F)cc%10)CC[C@]%10%11c%12ccccc%12N([C@@H]%12OCC=C(C2)[C@H](C[C@@H]43)[C@@H]%12[C@H]65)[C@H]%10[C@H]7[C@H]8C[C@@H]%119)cc1` (some centres not stated), the [3H]NMS equilibrium binding (%) in assay [1] was determined as 87%. This compound yielded a pEC0.5 in assay [2] of 5.76.
In the same order, the values of `C1=C2C[N@+]3(CC4CC4)CCC45c6ccccc6N6C7OCC=C8C[N@+]9(CC%10CC%10)CCC%10%11c%12ccccc%12N(C(OC1)C(C2CC43)C65)C%10C7C8CC%119` (some centres not stated) are 110% and 7.86.
The like results for `O=C(C[N+]12CC[C@@]34c5ccccc5N5[C@@H]6OCC=C7C[N+]8(CC(=O)c9ccccc9)CC[C@]9%10c%11ccccc%11N([C@@H]%11OCC=C(C1)[C@H](C[C@@H]32)[C@@H]%11[C@H]54)[C@H]9[C@H]6[C@H]7C[C@@H]%108)c1ccccc1` (some centres not stated) were, in that order, 6.1% and 5.49.
With `C[N@@+]12CC[C@@]34c5ccccc5N5/C=C6/[C@H]7C[C@H]8[C@@]9(CC[N@@+]8(C)C/C7=C/CO)c7ccccc7N(/C=C(/[C@@H](C[C@@H]31)/C(=C\CO)C2)[C@H]54)[C@@H]69`, the [3H]NMS equilibrium binding (%) in assay [1] was 104%. In assay [2], this compound displayed a pEC0.5 of 7.02.
For the compound `C/C=C/C[N@+]12CCC34c5ccccc5N5C6OCC=C7C[N@+]8(C/C=C/C)CCC9%10c%11ccccc%11N(C%11OCC=C(C1)C(CC32)C%11C54)C9C6C7CC%108` (some centres not stated), in assay [1], the [3H]NMS equilibrium binding (%) was determined as 100%. Also, the pEC0.5 in assay [2] was 7.14.
The like results for `NC(=O)C[N+]12CC[C@@]34c5ccccc5N5[C@@H]6OCC=C7C[N+]8(CC(N)=O)CC[C@]9%10c%11ccccc%11N([C@@H]%11OCC=C(C1)[C@H](C[C@@H]32)[C@@H]%11[C@H]54)[C@H]9[C@H]6[C@H]7C[C@@H]%108` (some centres not stated) were, in that order, 87.8% and 6.65.
With `C1=C2C[N@+]3(Cc4ccc5ccccc5c4)CCC45c6ccccc6N6C7OCC=C8C[N@+]9(Cc%10ccc%11ccccc%11c%10)CCC%10%11c%12ccccc%12N(C(OC1)C(C2CC43)C65)C%10C7C8CC%119` (some centres not stated), the [3H]NMS equilibrium binding (%) in assay [1] was determined as 89%. Besides, the pEC0.5 in assay [2] is 5.82.
`C=CC[N+]12CC[C@]34c5cc(OC)c(OC)cc5N5C3[C@@H]3[C@@H](OCC=C(C1)[C@@H]3C[C@@H]42)N1c2cc(OC)c(OC)cc2[C@@]23CC[N+]4(CC=C)CC6=CCO[C@@H]5[C@@H](C12)[C@H]6C[C@@H]34` (some centres not stated): in assay [2], the pEC0.5 amounted to 6.69.
In assay [1], `C#CC[N@+]12CCC34c5ccccc5N5C6OCC=C7C[N@+]8(CC#C)CCC9%10c%11ccccc%11N(C%11OCC=C(C1)C(CC32)C%11C54)C9C6C7CC%108` (some centres not stated) returned a [3H]NMS equilibrium binding (%) of 105%. This compound also gave a pEC0.5 in assay [2] of 8.36.
The like results for `C1=C2C[N+]3(CC4CO4)CC[C@@]45c6ccccc6N6[C@@H]7OCC=C8C[N+]9(CC%10CO%10)CC[C@]%10%11c%12ccccc%12N([C@H](OC1)[C@H](C2C[C@@H]43)[C@H]65)[C@H]%10[C@H]7[C@H]8C[C@@H]%119` (some centres not stated) were, in that order, 110% and 7.19.
In the case of `C[N+]12CCC34c5ccccc5N5/C=C6/C7CC8C9(CC[N+]8(C)C/C7=C/CO)c7ccccc7N(/C=C(/C(CC31)/C(=C/CO)C2)C54)C69` (configuration not stated), the [3H]NMS equilibrium binding (%) in assay [1] stood at 119%. Also, the pEC0.5 in assay [2] stood at 7.87.
In the same order, the values of `OC/C=C1\C[N+]2(C3C=CCCC3)CCC34c5ccccc5N5/C=C6/C7CC8C9(CC[N+]8(C8C=CCCC8)C/C7=C/CO)c7ccccc7N(/C=C(/C1CC32)C54)C69` (configuration not stated) are 118% and 8.07.
The like results for `COc1ccc(C[N+]23CC[C@@]45c6ccccc6N6[C@@H]7OCC=C8C[N+]9(Cc%10ccc(OC)cc%10)CC[C@]%10%11c%12ccccc%12N([C@@H]%12OCC=C(C2)[C@H](C[C@@H]43)[C@@H]%12[C@H]65)[C@H]%10[C@H]7[C@H]8C[C@@H]%119)cc1` (some centres not stated) were, in that order, 70.4% and 5.95.
Compound `Fc1c(F)c(F)c(C[N@+]23CCC45c6ccccc6N6C7OCC=C8C[N@+]9(Cc%10c(F)c(F)c(F)c(F)c%10F)CCC%10%11c%12ccccc%12N(C%12OCC=C(C2)C(CC43)C%12C65)C%10C7C8CC%119)c(F)c1F` (some centres not stated) yielded a [3H]NMS equilibrium binding (%) in assay [1] of 111%. Moreover, the pEC0.5 in assay [2] was found to be 7.27.
The like results for `C=CC[N+]12CC[C@@]34c5ccccc5N5[C@@H]6OCC=C7CN8CC[C@]9%10c%11ccccc%11N([C@@H]%11OCC=C(C1)[C@H](C[C@@H]32)[C@@H]%11[C@H]54)[C@H]9[C@H]6[C@H]7C[C@H]8%10` (some centres not stated) were, in that order, 81.4% and 7.74.
The like results for `C=CC[N+]12CC[C@@]34c5ccccc5N5/C=C6\C7N(c8ccccc8[C@@]78CC[N+]7(CC=C)C/C(=C/CO)[C@@H]6C[C@@H]87)[C@@H]6OCC=C(C1)[C@H](C[C@@H]32)C6C54` (some centres not stated) were, in that order, 119% and 8.57.
In the same order, the values of `COc1ccc(C[N+]23CC[C@@]45c6ccccc6N6[C@@H]7OCC=C8C[N+]9(Cc%10ccc(OC)c(OC)c%10)CC[C@]%10%11c%12ccccc%12N([C@@H]%12OCC=C(C2)[C@H](C[C@@H]43)C%12[C@H]65)[C@H]%10[C@H]7[C@H]8C[C@@H]%119)cc1OC` (some centres not stated) are 100% and 6.47.
The compound `C[N+]12CC[C@@]34c5ccccc5N5[C@@H]6OCC[C@@H]7C[N+]8(C)CC[C@]9%10c%11ccccc%11N([C@@H]%11OCC[C@H](C1)[C@H](C[C@@H]32)C%11[C@H]54)[C@H]9[C@H]6[C@H]7C[C@@H]%108` (some centres not stated) returned a [3H]NMS equilibrium binding (%) in assay [1] of 104%. For the same compound, in assay [2], the pEC0.5 stood at 8.44.
In the same order, the values of `C1=C2CN3CC[C@]45c6ccccc6N6[C@@H]7OCC=C8CN9CC[C@]%10%11c%12ccccc%12N([C@H](OC1)[C@@H]([C@H]64)[C@H]2C[C@H]35)[C@H]%10[C@H]7[C@H]8C[C@H]9%11` are 95.8% and 6.36.
`O=C1c2ccccc2C(=O)N1CCC[N@+]12CCC34c5ccccc5N5C6OCC=C7C[N@+]8(CCCN9C(=O)c%10ccccc%10C9=O)CCC9%10c%11ccccc%11N(C%11OCC=C(C1)C(CC32)C%11C54)C9C6C7CC%108` (some centres not stated): the [3H]NMS equilibrium binding (%) in assay [1] stood at 88.4%. In assay [2], this compound showed a pEC0.5 of 6.43.
Take `C=CC[N@@+]12CC[C@@]34c5ccccc5N5/C=C6/[C@H]7C[C@H]8[C@@]9(CC[N@@+]8(CC=C)C/C7=C/CO)c7ccccc7N(/C=C(/[C@@H](C[C@@H]31)/C(=C\CO)C2)[C@H]54)[C@@H]69`: the [3H]NMS equilibrium binding (%) in assay [1] is 116%. The compound further showed a pEC0.5 in assay [2] of 8.65.
In the same order, the values of `CC#CC[N@+]12CCC34c5ccccc5N5C6OCC=C7C[N@+]8(CC#CC)CCC9%10c%11ccccc%11N(C%11OCC=C(C1)C(CC32)C%11C54)C9C6C7CC%108` (some centres not stated) are 103% and 7.36.
The compound `N#CC[N+]12CC[C@@]34c5ccccc5N5[C@@H]6OCC=C7C[N+]8(CC#N)CC[C@]9%10c%11ccccc%11N([C@@H]%11OCC=C(C1)[C@H](C[C@@H]32)C%11[C@H]54)[C@H]9[C@H]6[C@H]7C[C@@H]%108` (some centres not stated) displayed a [3H]NMS equilibrium binding (%) in assay [1] of 85.3%. The compound also displayed a pEC0.5 in assay [2] of 6.69.
The like results for `O=[N+]([O-])c1ccc(C[N+]23CC[C@@]45c6ccccc6N6[C@@H]7OCC=C8C[N+]9(Cc%10ccc([N+](=O)[O-])cc%10)CC[C@]%10%11c%12ccccc%12N([C@@H]%12OCC=C(C2)[C@H](C[C@@H]43)C%12[C@H]65)[C@H]%10[C@H]7[C@H]8C[C@@H]%119)cc1` (some centres not stated) were, in that order, 99.8% and 6.47.
The like results for `C1=C2C[N@+]3(Cc4ccccc4)CCC45c6ccccc6N6C7OCC=C8C[N@+]9(Cc%10ccccc%10)CCC%10%11c%12ccccc%12N(C(OC1)C(C2CC43)C65)C%10C7C8CC%119` (some centres not stated) were, in that order, 86.4% and 7.12.
The like results for `C1=CC([N@+]23CCC45c6ccccc6N6C7OCC=C8C[N@+]9(C%10C=CCCC%10)CCC%10%11c%12ccccc%12N(C%12OCC=C(C2)C(CC43)C%12C65)C%10C7C8CC%119)CCC1` (some centres not stated) were, in that order, 109% and 7.7.
